Results collected from several papers.
Target: Serine/threonine-protein kinase DCLK2 (DCLK2, Homo sapiens, UniProt Q8N568)
Residues used in one study (Q8N568 1-766): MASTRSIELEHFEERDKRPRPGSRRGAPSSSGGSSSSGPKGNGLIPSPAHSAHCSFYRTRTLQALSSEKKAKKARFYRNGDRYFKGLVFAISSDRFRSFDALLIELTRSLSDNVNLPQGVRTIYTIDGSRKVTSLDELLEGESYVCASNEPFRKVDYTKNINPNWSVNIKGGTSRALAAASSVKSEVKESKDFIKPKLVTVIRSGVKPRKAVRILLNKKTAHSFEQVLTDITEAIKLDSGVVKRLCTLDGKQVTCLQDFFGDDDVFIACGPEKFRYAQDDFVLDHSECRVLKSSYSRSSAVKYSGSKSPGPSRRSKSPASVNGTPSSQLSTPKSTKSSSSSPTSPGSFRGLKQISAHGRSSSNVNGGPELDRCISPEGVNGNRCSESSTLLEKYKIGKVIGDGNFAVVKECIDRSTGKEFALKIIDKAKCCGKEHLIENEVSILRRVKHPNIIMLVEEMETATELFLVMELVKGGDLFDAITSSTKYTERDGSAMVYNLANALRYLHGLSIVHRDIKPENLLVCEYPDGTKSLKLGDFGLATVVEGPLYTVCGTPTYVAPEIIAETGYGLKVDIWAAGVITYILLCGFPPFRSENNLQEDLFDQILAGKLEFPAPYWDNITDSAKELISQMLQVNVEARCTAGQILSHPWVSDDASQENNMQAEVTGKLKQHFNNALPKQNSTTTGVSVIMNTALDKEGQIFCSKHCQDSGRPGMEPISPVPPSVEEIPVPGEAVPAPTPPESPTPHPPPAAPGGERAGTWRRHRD

| SMILES | assay | conditions | remaining binding [%] |
| --- | --- | --- | --- |
| O=C(c1ccc(Nc2ncc(Cl)c(-c3cc4ccccc4s3)n2)cc1)N1CCC(N2CCCC2)CC1 | binding, competition with immobilised ligand | 1 µM | 90 |
| O=C(NCC1CCOCC1)c1n[nH]cc1NC(=O)c1c(F)cccc1F | binding, competition with immobilised ligand | 1 µM | 100 |
| COc1cc(C(=O)N2CCC(N3CCN(C)CC3)CC2)ccc1Nc1ncc2c(n1)N(C)c1ccccc1C(=O)N2C | binding, competition with immobilised ligand | 10 µM | 0.45 |
| NS(=O)(=O)c1cc(NC(=O)C2(c3ccccc3Cl)CC2)ccc1Oc1cccc(Cl)c1 | cell-free assay, competition with immobilised ligand | 1 µM | 74 |
| FC(F)(F)Oc1cccc(-c2cnc3ccc(-c4ccncc4)nn23)c1 | cell-free assay, competition with immobilised ligand | 5 µM | 100 |
| O=C(NCCCN1CCOCC1)c1ccc(Nc2ncc(Cl)c(-c3ccc(Cl)s3)n2)cc1 | binding, competition with immobilised ligand | 1 µM | 78 |
| Cn1nc(C(F)(F)F)cc1-c1cnc(N2CCc3cc(S(=O)(=O)Nc4c(F)cc(Cl)cc4F)cc(N4CCCC4=O)c32)nc1 | cell-free assay, competition with immobilised ligand | 1 µM | 100 |
| CN(CCCC(F)(F)F)c1nccc(-c2cnn3ncccc23)n1 | binding | 1 µM | 88 |
| O=C(NCCCN1CCOCC1)c1ccc(Nc2nccc(-c3cc4ccccc4s3)n2)cc1 | binding, competition with immobilised ligand | 1 µM | 98 |
| Cc1cc(-n2nc(Cc3cc(F)cc(C(F)(F)F)c3)nc2C)ccc1C(N)=O | cell-free assay, competition with immobilised ligand | 1 µM | 100 |
| C[C@@H](c1ccc(-n2cnc3c(N)ncnc32)cc1)N1CCc2nn(C)c(Cc3ccccc3)c2C1=O | binding, competition with immobilised ligand | 0.1 µM | 100 |
| Cc1cnn2ncc(-c3ccnc(N(C)C)n3)c2c1 | binding | 1 µM | 100 |
| CNCc1ccccc1-c1csc([C@H](C)Nc2nc(C)nc3cc(OC)c(OC)cc23)c1 | cell-free assay, competition with immobilised ligand | 1 µM | 100 |
| CC1CCCN1c1nccc(-c2cnn3ncccc23)n1 (stereo not shown) | binding | 1 µM | 100 |
| CCOC(=O)c1cc2cc(-c3cc(C(=O)NCc4ccc(C(=O)O)cc4)nn3C)ccc2[nH]1 | cell-free assay, competition with immobilised ligand | 0.1 µM | 100 |
| COc1cnc(Nc2cccc(S(N)(=O)=O)c2)nc1N1CCN(c2ccccc2)C(=O)C1 | binding, competition with immobilised ligand | 1 µM | 100 |
| Nc1ncc2c(n1)-c1c([nH]c3ccc(C#CC4CC4)cc13)CCCC2 | binding, competition with immobilised ligand | 1 µM | 89 |
| CN(C)CC#Cc1ccc(OCCCc2sc(N3CCc4cccc(C(=O)Nc5nc6ccccc6s5)c4C3)nc2C(=O)O)c(F)c1 | cell-free assay, competition with immobilised ligand | 1 µM | 100 |
| CN(C)c1ncc(F)c(-c2cnn3ncccc23)n1 | binding | 1 µM | 96 |
